Experimental data as given in ChEMBL document CHEMBL1133083, “Synthesis and immunosuppressive activity of 2-substituted 2-aminopropane-1,3-diols and 2-aminoethanols” (2000).

How the values were obtained:
[1] = species on record: Rattus norvegicus; experiment: T cell-decreasing effect in spleen cells of WKAH rat which were injected into foot-pad of LEW rat.; format: functional; settings: read-out: ID50 (the source's name)
How it was run: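 T-cell decrease was measured in the popliteal node gain model: WKAH spleen cells (5 × 10⁶) injected into the LEW rat footpad, with oral dosing for 4 days from the day of injection. Blood T-cells were counted by two-colour flow cytometry with FITC anti-rat CD3 (1F4) and PE anti-rat CD45RA (OX-33). Value is ID₅₀ (mg/kg).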

[2] = species on record: Rattus norvegicus; experiment: Immunosuppressive activity against LEW rats injected with spleen cells of WKAH rat in Popliteal Lymph Node Gain Assay.; format: functional; settings: read-out: ID50 (the source's name)
How it was run: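 Popliteal lymph node gain: WKAH rat (RT1^k) spleen cells, 5 × 10⁶, injected into footpad of LEW rats (RT1^l) to enlarge the draining popliteal node. Compound given orally for 4 days starting on the day of cell injection, then popliteal node weighed. Value is ID₅₀ (mg/kg).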

[3] = test system: Rattus norvegicus; experiment: Immunosuppressive activity against skin allograft in F344 recipient (rat) from LEW donor (rat) at a concentration of 1 mg/kg; format: functional
How it was run: (§1)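 MHC-compatible skin allograft: LEW (RT1^l) donor skin to F344 (RT1^lv1) recipients, all rats 4-6 weeks old. Full-thickness 2.0 × 2.0 cm grafts were placed on the recipient's lateral thorax under sterile bactericidal gauze. Read-out was mean survival time in days ± SE, with four animals per group. Deaths were scored as toxic.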

[4] = test system: Rattus norvegicus; experiment: Immunosuppressive activity against skin allograft in F344 recipient (rat) from LEW donor (rat) at a concentration of 3 mg/kg; format: functional; how it was run: as §1
[5] = test system: Rattus norvegicus; experiment: Immunosuppressive activity against skin allograft in F344 recipient (rat) from LEW donor (rat) at a concentration of 10 mg/kg; Toxic; format: functional, organism-based; parameters: dose 10 mg/kg
[6] = species on record: Rattus norvegicus; experiment: Lymphocyte-decreasing effect against F344 rats.; format: functional; settings: for ED50: read-out: ID50 (the source's name)
How it was run: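 F344 rats aged 5 weeks were dosed intraperitoneally in 20% hydroxypropyl-β-cyclodextrin. Peripheral blood was taken 24 h later and total lymphocytes counted by lymphocyte gating. ID₅₀/ID₈₀ is the lowest dose lowering the lymphocyte count by 50% or 80% of the vehicle-treated control.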

[7] = test system: Rattus norvegicus; experiment: Immunosuppressive activity against skin allograft in F344 recipient (rat) from LEW donor (rat) at a concentration of 0.3 mg/kg; format: functional; how it was run: as §1
[8] = test system: Rattus norvegicus; experiment: Immunosuppressive activity against skin allograft in F344 recipient (rat) from LEW donor (rat) at a concentration of 0.1 mg/kg; format: functional; how it was run: as §1
[9] = test system: Rattus norvegicus; experiment: Immunosuppressive activity against skin allograft in F344 recipient (rat) from LEW donor (rat) at a concentration of 3 mg/kg; Toxic; format: functional, organism-based; parameters: dose 3 mg/kg
[10] = test system: Rattus norvegicus; experiment: Immunosuppressive activity against skin allograft in F344 recipient (rat) from LEW donor (rat) at a concentration of 30 mg/kg; format: functional; how it was run: as §1
[11] = test system: Rattus norvegicus; experiment: Immunosuppressive activity against skin allograft in F344 recipient (rat) from LEW donor (rat) at a concentration of 10 mg/kg; format: functional; how it was run: as §1

In the case of CCCCCCCOc1ccc(CCC(N)(CO)CCO)cc1 (stereo unspecified), the ED50 [1] is reported as 0.055 mg/kg and the ED50 [2] is reported as 0.038 mg/kg.

CCCCCCCN(C)c1ccc(CCC(N)(CO)CO)cc1.Cl was tested, and the MST [3] was 21.3 days, the MST [4] was 29 days and the MST [5] was “Toxic”. It also gave an ID80 [6] of 1 mg/kg and an ED50 [6] of 1 mg/kg.

CCCCCCCOc1ccc(CCC(N)(CO)C(C)C)cc1.Cl (stereo unspecified) gave an ED50 [1] of 4.5 mg/kg.

With CCCCCCCCc1ccc(CCC(N)CO)cc1.Cl (stereo unspecified) the ED50 [1] was > 10 mg/kg and the ED50 [2] was > 10 mg/kg.

With CCCCCCCCc1ccccc1CCC(N)(CO)CO.Cl the ID80 [6] was >3 mg/kg and the ED50 [6] was > 3 mg/kg.

In the case of CCCCCCCCCCc1ccc(CCC(N)(CO)CO)cc1.Cl, the MST [3] is reported as 48 days, the MST [7] is reported as 37.8 days and the MST [8] is reported as 20 days. For the same compound, the MST [9] was “Toxic”, the ID80 [6] was 0.1 mg/kg and the ED50 [6] was 0.1 mg/kg.

CCCCCCCCc1ccc(CCC(N)(CO)CCCO)cc1.Cl (stereo unspecified) showed an ED50 [1] of 0.021 mg/kg and an ED50 [2] of 0.085 mg/kg.

For CCCCCCCSc1ccc(CCC(N)(CO)CO)cc1, the MST [3] was 44.5 days, the MST [7] was 36 days and the MST [8] was 22.3 days. The MST [9] was “Toxic”, the ID80 [6] was 0.03 mg/kg and the ED50 [6] was 0.03 mg/kg.

In the case of CCCCCCCOc1ccc(CCC(N)(CO)CO)cc1.Cl, the MST [3] is reported as 33.8 days, the ED50 [1] is reported as 0.014 mg/kg and the MST [7] is reported as 23.5 days. For the same compound, the MST [8] was 15 days, the MST [4] was 39.5 days and the MST [5] was “Toxic”. For the same compound, the ID80 [6] was 0.1 mg/kg and the ED50 [6] was 0.03 mg/kg.

In the case of CCCCCCCOc1ccc(CC[C@](N)(CO)CCO)cc1.Cl, the ED50 [1] is reported as 4.2 mg/kg and the ED50 [2] is reported as 4.2 mg/kg.

In the case of CCCCCCCC(O)c1ccc(CCC(N)(CO)CO)cc1 (stereo unspecified), the ID80 [6] is reported as 0.3 mg/kg and the ED50 [6] is reported as 0.1 mg/kg.

Compound CCCCCCCC(=O)c1ccc(CCC(N)(CO)CO)cc1 has an MST [3] of 32.5 days, an MST [7] of 25.5 days and an MST [8] of 19.8 days. The MST [9] was “Toxic”, the ID80 [6] was 0.3 mg/kg and the ED50 [6] was 0.03 mg/kg.

C/C=C/C[C@@H](C)[C@@H](O)[C@H]1C(=O)N[C@@H](CC)C(=O)N(C)CC(=O)N(C)[C@@H](CC(C)C)C(=O)N[C@@H](C(C)C)C(=O)N(C)[C@@H](CC(C)C)C(=O)N[C@@H](C)C(=O)N[C@H](C)C(=O)N(C)[C@@H](CC(C)C)C(=O)N(C)[C@@H](CC(C)C)C(=O)N(C)[C@@H](C(C)C)C(=O)N1C [CYCLOSPORINE] was tested, and the MST [3] was 8 days, the ED50 [1] was > 30 mg/kg and the MST [4] was 10.8 days. The MST [10] was 19.8 days, the ID80 [6] was >30 mg/kg and the ED50 [6] was > 30 mg/kg.

CCCCCCCOc1ccc(CCC(N)(CO)CCC)cc1 (stereo unspecified) showed an ED50 [1] of 7.3 mg/kg.

Work on CCCCCCCCc1ccc(CCC(N)(CO)CCO)cc1 (stereo unspecified) yielded an ED50 [1] of 0.12 mg/kg and an ED50 [2] of 0.009 mg/kg.

With CCCCCCCc1ccc(CCCC(N)(CO)CO)cc1.Cl the MST [11] was 10.5 days, the MST [4] was 9 days and the ID80 [6] was >3 mg/kg. For the same compound, the ED50 [6] was > 3 mg/kg.

With CCCCCCCOc1ccc(CC[C@@](C)(N)CO)cc1.Cl the ED50 [1] was 0.0092 mg/kg.

Compound CCCCCCCOc1ccc(CCC(N)(CC)CO)cc1.Cl (stereo unspecified) has an ED50 [1] of 0.044 mg/kg.

CCCCCCCOc1ccc(CC[C@@](N)(CO)CCC)cc1 gave an ED50 [1] of 4.4 mg/kg.

In the case of CCCCCCCCCCCCCCc1ccc(CCC(N)(CO)CO)cc1.Cl, the ID80 [6] is reported as >3 mg/kg and the ED50 [6] is reported as 1 mg/kg.

In the case of CCCCCCCCc1ccc(CCC(N)(CCO)CCO)cc1, the ED50 [1] is reported as > 10 mg/kg and the ED50 [2] is reported as > 10 mg/kg.

CCCCc1ccc(CCCCCCC(N)(CO)CO)cc1.Cl gave an MST [11] of 13.5 days, an MST [4] of 9.8 days and an ID80 [6] of 1 mg/kg. It also gave an ED50 [6] of 0.3 mg/kg.

For CCCCCCCCCc1ccc(CCC(N)(CO)CO)cc1.Cl, the MST [3] was 32 days, the MST [7] was 23 days and the MST [9] was “Toxic”. For the same compound, the ID80 [6] was 0.1 mg/kg and the ED50 [6] was 0.03 mg/kg.

Work on C=CCC(N)(CO)CCc1ccc(OCCCCCCC)cc1 (stereo unspecified) yielded an ED50 [1] of 3.1 mg/kg and an ED50 [2] of 1.9 mg/kg.

For CCCCCCCCc1ccc(CCC(N)(CO)C(=O)O)cc1 (stereo unspecified), the ED50 [1] was > 10 mg/kg and the ED50 [2] was > 10 mg/kg.

CCCCCCCCc1cccc(CCC(N)(CO)CO)c1.Cl was tested, and the ID80 [6] was >3 mg/kg and the ED50 [6] was > 3 mg/kg.

In the case of CCCCCCCOc1ccc(CC[C@@](N)(CO)CCO)cc1.Cl, the ED50 [1] is reported as 0.018 mg/kg and the ED50 [2] is reported as 0.017 mg/kg.

CCCCCCCCc1ccc(CCC(N)(CO)CO)s1.Cl gave an MST [3] of 17.3 days, an MST [7] of 13 days and an MST [4] of 21 days. The ID80 [6] was >3 mg/kg and the ED50 [6] was 1 mg/kg.

With CCCCCCCCCCc1ccc(C(N)(CO)CO)cc1.Cl the ID80 [6] was >3 mg/kg and the ED50 [6] was 0.3 mg/kg.

In the case of CCCCCCCCCCCCCc1ccc(CCC(N)(CO)CO)cc1.Cl, the ID80 [6] is reported as 1 mg/kg and the ED50 [6] is reported as 0.03 mg/kg.

For CCc1ccc(CCCCCCCCC(N)(CO)CO)cc1.Cl, the MST [11] was 8.6 days, the MST [4] was 8.5 days and the ID80 [6] was >3 mg/kg. The ED50 [6] was > 3 mg/kg.

In the case of CCCCCCCCCc1ccc(CC(N)(CO)CO)cc1.Cl, the MST [11] is reported as 11.8 days, the MST [4] is reported as 9.8 days and the ID80 [6] is reported as >3 mg/kg. For the same compound, the ED50 [6] was > 3 mg/kg.

CCCCCCC/C(=N\O)c1ccc(CCC(N)(CO)CO)cc1 gave an ID80 [6] of 1 mg/kg and an ED50 [6] of 0.03 mg/kg.

For CCCCCCCCc1ccc(CCC(C)(N)CCO)cc1.Cl (stereo unspecified), the ED50 [1] was > 10 mg/kg and the ED50 [2] was > 10 mg/kg.

For CCCCCCCOc1ccc(CC[C@](N)(CO)CCC)cc1, the ED50 [1] was > 10 mg/kg and the ED50 [2] was > 10 mg/kg.

CCCCCCCCCCCc1ccc(CCC(N)(CO)CO)cc1.Cl was tested, and the MST [3] was 39.3 days, the MST [7] was 23.3 days and the MST [9] was “Toxic”. It also gave an ID80 [6] of 0.1 mg/kg and an ED50 [6] of 0.1 mg/kg.

With CCCCCCCOc1ccc(CCC(N)(CO)CCCC)cc1 (stereo unspecified) the ED50 [1] was > 10 mg/kg and the ED50 [2] was > 10 mg/kg.

CCCCCCCCc1ccc(CCC(N)(CO)CO)cc1.Cl [FINGOLIMOD HYDROCHLORIDE] was tested, and the MST [3] was 39.5 days, the ED50 [1] was 0.024 mg/kg and the MST [7] was 31.3 days. It also gave an ED50 [2] of 0.0097 mg/kg, an MST [8] of 25.3 days and an MST [4] of 52 days. For the same compound, the MST [5] was “Toxic”, the ID80 [6] was 0.1 mg/kg and the ED50 [6] was 0.03 mg/kg.

In the case of Cl.NC(CO)(CO)CCCCCCCCCCc1ccccc1, the MST [3] is reported as 27 days, the MST [7] is reported as 21.5 days and the MST [8] is reported as 11.5 days. For the same compound, the MST [9] was “Toxic”, the ID80 [6] was 1 mg/kg and the ED50 [6] was 0.3 mg/kg.

Compound CCCCCCCc1ccc(CCC(N)(CO)CO)cc1.Cl has an ID80 [6] of 0.3 mg/kg and an ED50 [6] of 0.1 mg/kg.

For CCCCCCCCCCCCCCC(N)(CO)CO.Cl, the MST [3] was 37.3 days, the MST [7] was 26.5 days and the MST [8] was 13.8 days. The MST [4] was 45.5 days, the MST [5] was “Toxic” and the ID80 [6] was 0.3 mg/kg. For the same compound, the ED50 [6] was 0.3 mg/kg.

CCCCCCCCCCCCc1ccc(CCC(N)(CO)CO)cc1.Cl gave an MST [3] of 40.5 days, an MST [7] of 22.8 days and an MST [8] of 12 days. For the same compound, the MST [4] was 53 days, the MST [5] was “Toxic” and the ID80 [6] was 1 mg/kg. The ED50 [6] was 0.1 mg/kg.

In the case of CCCCCCc1ccc(CCCCC(N)(CO)CO)cc1, the MST [11] is reported as 18.8 days, the MST [4] is reported as 13.8 days and the ID80 [6] is reported as >3 mg/kg. The ED50 [6] was > 3 mg/kg.
